# Screening results as filed in PubChem.
# This is a sample that favours compounds with a hit; in the whole collection about 1.8% have one here.
# Cneo AK release – causes C. neoformans cell lysis; adenylate kinase release luminescence, 4 h; normalised: neutral wells 0, clomiphene wells 100; lysis activity, % at 15 µM; 360,000 compounds, 0.2% hits;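 active = mean lysis activity across replicates of at least 80%, whatever share of replicates individually reach that level; inactive = mean lysis activity below 80%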
#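 read-out = cell lysis signal | test system = log-phase Cryptococcus neoformans yeast cells | input = cells at 5 × 10^6 per mL | medium = fresh YPD growth medium | signal = luminescent adenylate kinase detection reagent | timing = 4 h at 37 °C static, read 1 h later | dosing = single dose | controls = Clomiphene as positive lysis control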
# Mot1-301 SUMO – inhibitors of SUMOylation pathway: yeast Mot1-301 growth rescue. S. cerevisiae Mot1-301 growth rescue, ATP luminescence, 38.5C; percent above DMSO median, 100 means doubled. growth rescue, % at 18.8 µM. 320,000 compounds, 1% hits;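 active = every valid replicate shows activation above 250% relative to neutral control wells; inactive = the rest, any valid replicate at or below 250%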;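 also: OY570 slx delta 5 strain wells were the positive control but not used for scaling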
# C2C12 statin – suppression of simvastatin myotoxicity. C2C12 myotubes + simvastatin, ATP luminescence, 48 h; scaled: DMSO 0, geranylgeraniol control 100. rescue of ATP level, % at 7.49 µM. 330,000 compounds, 0.78% hits;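 active = mean ATP rescue above about 67%, or every replicate alone reaching that limit, limit read from the data, passing the limit was not always enough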;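 also: myotubes were challenged with 10 µM simvastatin during compound exposure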
# Efflux pump mplx – antifungal efflux pump inhibition, Nile Red retention; AID 485275; inhibition, % at 10 µM; S. cerevisiae Candida pump triplex; 330,000 compounds, 0.44% hits;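 active = plate passing quality check with inhibition over a set limit, or well fluorescence over plate mean plus 4 SD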;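 also: Nile Red retained in pooled yeast measured as flow cytometry median fluorescence; 0% = buffer negative control and 100% = Enniatin B positive control; higher means more Nile Red kept so more efflux inhibition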
# An asterisk follows results filed as active; x = no result given; + = active, no number; ! = a repeat was not active.
SMILES,Cneo AK release,Mot1-301 SUMO,C2C12 statin,Efflux pump mplx
O=C(Cc1cccs1)Nc1cccc(-c2nc3cc4ccccc4cc3[nH]2)c1,x,811*,x,0
C[C@@H]1CN([C@H](C)CO)C(=O)c2cc(NS(=O)(=O)c3ccccc3)ccc2O[C@@H](C)CCCCO[C@@H]1CN(C)Cc1ccc(C(F)(F)F)cc1,-4,x,x,x
O=C(Nc1ccc(Cl)c([N+](=O)[O-])c1)c1ccco1,112*,-3,-2,0
CS(=O)(=O)N1CCSC1c1ccc(Br)cc1 (stereo not given),-1,0,7,0
Cc1ccccc1S(=O)(=O)N[C@@H]1CC[C@H](CCNS(=O)(=O)c2cccc(F)c2)O[C@@H]1CO,45,x,7,x
O=C(C1CCC1)N1CCN(S(=O)(=O)c2cccc(F)c2)CC1,1,70,-3,0
COc1cccc(NC(=O)Cn2c(=O)n(C)c(=O)c3sc4c(c32)COC(C)(C)C4)c1,0,27,136*,0
Cc1cc(C)c2nc(N3CCN(C(=O)c4cccs4)CC3)sc2c1,148*,11,x,0
CCCCCC(=O)N1C[C@@H](n2cc(C3CC3)nn2)[C@H](O)C[C@@H]1c1ccc(OC)cc1,-2,x,-1,x
O=C(NC1CCSc2ccccc21)c1cccc(OC(F)F)c1 (stereo not given),-3,1,67*,0
CC1(C)NC(=O)N(CN2C(=O)NC(C)(C)C2=O)C1=O,-1,-5,-3,0
O=C(NCC[C@H]1CC[C@H](NS(=O)(=O)c2ccc(F)cc2)[C@@H](CO)O1)c1ccc2c(c1)OCO2,102*,x,2,x
COCCNC(=O)C[C@H]1C=C[C@@H](NS(=O)(=O)c2ccc(C)cc2)[C@H](CO)O1,93*,x,-4,x
CC=Cc1ccc2n(c1=O)C[C@@H]1[C@@H](CO)[C@H](C(=O)NCc3ccc4c(c3)OCO4)[C@H]2N1C(=O)COC (mixture of isomers),-3,x,16,x
Nc1cc(=O)[nH]c(SCC(=O)Nc2nnc(-c3ccccc3)s2)n1,x,7,x,0
C[C@H](O)C#Cc1cnc2c(c1)C(=O)N([C@@H](C)CO)C[C@H](C)[C@@H](CN(C)CC1CCOCC1)O2,-1,x,-4,x
Cc1ccc(C(C)C)cc1OCCCCN1CCCC1,0,320*,-7,0
C[C@H](CO)N1C[C@H](C)[C@@H](CN(C)Cc2ccc(Cl)c(Cl)c2)Oc2ccc(NC(=O)Cc3cn(C)c4ccccc34)cc2CC1=O,3,x,127*,x
CSc1ccc(CNc2ccccn2)cc1,-5,-9,82*,0
CCOC(=O)C1CCCN(C(=O)C2CCC(CNS(=O)(=O)c3ccc(NC(C)=O)cc3)CC2)C1 (stereo not given),x,282*,-3,0
O=C(O)C[C@H]1c2cc(C(F)(F)F)ccc2S(=O)(=O)N1Cc1ccccc1,4,2,14,0
CNC[C@@H]1OCCCC[C@@H](C)Oc2ccc(NC(=O)NC(C)C)cc2C(=O)N([C@@H](C)CO)C[C@H]1C,88*,x,x,x
CC(C)NC(=O)N(C)C[C@@H]1Oc2ccc(NS(=O)(=O)c3ccc(F)cc3)cc2C(=O)N([C@H](C)CO)C[C@@H]1C,-1,x,-5,x
O=C(Cn1ccc2ccccc2c1=O)NCCC(=O)N1CCN(C(=O)c2ccco2)CC1,-4,44,78*,0
CC(C)(C)OC(=O)N1CCC(Cc2cc(-c3cccc(Br)c3)no2)(C(=O)O)CC1,4,-20,7,0
SMILES,Cneo AK release,Mot1-301 SUMO,C2C12 statin,Efflux pump mplx
O=c1oc2ccccc2c(Nc2cccc(O)c2)c1[N+](=O)[O-],-1,1,132*,0
CN(C)S(=O)(=O)c1cccc(-n2sc3ccccc3c2=O)c1,-1,-5,-8,136*
COCC(=O)Nc1ccc2c(c1)C(=O)N(C)C[C@H](OC)[C@@H](C)CN(C(=O)c1ccncc1)[C@@H](C)CO2,-1,x,8,x
Cc1cccc(NC(=O)c2ccccc2C(=O)O)c1,3,16,137*,0
C=CCN=C1SC(C)C(=O)N1S(=O)(=O)c1ccccc1 (stereo not given),1,-1,109*,0
COc1cc(S(=O)(=O)Nc2ncccc2C)c(OC)cc1Cl,-1,10,121*,0
COc1ccc(-c2cnc3c(c2)C(=O)N([C@@H](C)CO)C[C@@H](C)[C@@H](CN(C)S(C)(=O)=O)O3)cc1,93*,x,10,x
CN(CC(=O)Nc1c(Cl)cccc1Cl)C(=O)CNC(=O)c1ccco1,-9,0,2,0
C[C@@H]1CN([C@@H](C)CO)C(=O)c2cc(NC(=O)Nc3cccc4ccccc34)ccc2O[C@@H]1CN(C)Cc1ccc(C(=O)Nc2ccccc2N)cc1,0,x,137*,x
CO[C@H]1CN(C)C(=O)c2cc(NC(=O)C3CCOCC3)ccc2OC[C@@H](C)NC[C@H]1C,107*,x,-8,x
C/C(=C\C(=O)C(F)(F)F)Nc1cc(C)cc(C)c1,4,57,139*,0
O=C1c2ccccc2-c2onc3ccc(Oc4ccccc4)c1c23,3,-12,100*,0
CCOC(=O)/C=c1\s/c(=C\c2ccc3c(c2)OCCO3)c(=O)n1CC(=O)NCC1CCCO1 (stereo not given),-2,387,110*,0
COc1ccccc1-n1cnc2cc(NCc3ccco3)ccc21,2,-5,73*,0
CCCCCCc1nc(C(N)=O)c2[nH]c(=O)n(-c3ccc(OC)cc3OC)c2n1,-2,1,18,0
CCN1CCN(C(=O)c2cc3cc4cc(OC)ccc4nc3s2)CC1,2,5,73*,1
Cc1nn(C)cc1/C=N/n1nnnc1N,1,15,107*,0
C=CCSc1nc(C)c2cc(C)cc(C)c2n1,-3,-3,133*,0
CNC[C@@H]1Oc2ccc(NC(=O)Nc3ccc(C(F)(F)F)cc3)cc2C(=O)N([C@H](C)CO)C[C@@H]1C,-9,x,-25,x
O=C(C1CCC(CNc2c(N3CCCCC3)c(=O)c2=O)CC1)N1CCN(c2ccccn2)CC1 (stereo not given),-4,-5,0,1
COc1ccc(-n2c(SCC(=O)Nc3ccc4c(c3)OCO4)nc3ccccc3c2=O)cc1,x,1,118*,0
CC(C)(C)C(=O)Cn1c(=O)n(CC2CCCO2)c(=O)c2ccccc21 (stereo not given),0,-14,x,0
Cc1cc(C)nc(NN2C(=O)/C(=C/c3ccccc3)SC2=S)n1,-2,-11,-7,0
COc1ccc(-c2noc(Cc3cccs3)n2)cc1,-4,28,93*,0
Cc1ccccc1-n1c(SCC(=O)N/N=C/c2ccccc2OCC(=O)O)nc2ccccc2c1=O,2,2,-15,0
